The values below come from ChEMBL document CHEMBL3861953 (J Med Chem, 2016).

Data set [1] is described as follows: Toxicity against Dictyostelium discoideum at 10 uM.
Data set [2] can be described thus: Inhibition of recombinant Mycobacterium tuberculosis InhA expressed in Escherichia coli Rosetta (DE3) pLysS using 2-trans-decenoyl-N-acetylcyste-amine as substrate in presence of NADH by spectrophotometric method. The gist of the method:
(§1)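 His-tagged InhA purified by Ni-chelate then gel filtration. Assay at 25 °C in 30 mM PIPES, 150 mM NaCl, 1 mM EDTA, pH 6.8 with 200 µM trans-2-decenoyl-N-acetylcysteamine, 100 µM NADH, 1 µg enzyme. Initial rate of A340 decrease over 120 s. DMSO 0.1%; triplicates; triclosan positive control.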

The test system of data set [3] is Mycobacterium marinum. Nature of the data set: Antimycobacterial activity against LuxABCDE expressing Mycobacterium marinum measured after 48 hrs by luminescence based serial dilution assay. The data set is classed as functional. The gist of the method:
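LuxABCDE-expressing M. marinum was grown shaking at 32°C in 7H9 with OADC to OD600 0.8-1. 10^5 bacteria per well were exposed to compounds (submicromolar to submillimolar) in 7H9 with 0.5% v/v DMSO at 32°C. Luminescence was followed for 48 h, with amikacin 10 µM as control. MIC was the lowest concentration giving significant signal reduction versus DMSO control at 48 h.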

Data set [4] has as its system Klebsiella pneumoniae. Briefly: Toxicity against Klebsiella pneumoniae at 10 uM.
Data set [5] has as its system Mycobacterium tuberculosis. Briefly: Inhibition of recombinant Mycobacterium tuberculosis InhA expressed in Escherichia coli Rosetta (DE3) pLysS at 30 uM using 2-trans-decenoyl-N-acetylcyste-amine as substrate measured for 120 sec in presence of NADH by spectrophotometric method. The gist of the method: as §1
In data set [6] the test system is Mycobacterium marinum. Nature of the data set: Antivirulence activity against Mycobacterium marinum assessed as Dictyostelium discoideum phagocytic plaque formation at 10 uM preincubated for 2 to 3 hrs followed by Dictyostelium discoideum addition measured after 5 to 9 days in presence of Klebsiella pneumoniae relative to control. The data set is classed as functional. An outline of the steps:
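Mixed lawn of mid-log Mm pellet resuspended in equal volume of overnight non-virulent Kp culture diluted 10-5; 50 µl spread on SM agar containing compound (10 µM), dried 2-3 h, then 103 Dictyostelium cells added. Incubated 5-9 days at 25 °C; phagocytic plaque diameter scored 0-4 versus DMSO control.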

Data set [7] deals with Enterococcus faecalis. Briefly: Antimicrobial activity against Enterococcus faecalis ATCC 29212 assessed as inhibition of bacterial growth measured after 24 hrs using p-iodonitrotetrazolium violet by broth dilution method. The data set is classed as functional. Particulars: ATCC 29212, 24 h. An outline of the steps:
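E. faecalis ATCC 29212 in Mueller-Hinton broth. Compounds were taken up at 2 mg/ml in DMSO (stock) and doubling dilutions were made in MHB. Inoculum was 1-5 × 10^5 final, incubated 37°C for 24 h, with sterility, growth and DMSO solvent controls. Growth was read by reduction of INT (2 mg/ml solution, several hours) to formazan. MIC was the lowest concentration with no red-purple colour or visible turbidity.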

[8] abbreviates: Mycobacterium marinum, 48 h, read-out: MIC.

SMILES strings stand for the structures. ≈ marks a conversion by molar mass, not a printed value. Calls of active or inactive are those of the source. The rule behind the calls is not given here.

In general, IC50 refers to the midpoint of a concentration-inhibition curve. In general, MIC refers to the lowest concentration that inhibits growth of the organism.

In the case of `CN(C)c1ccc(/C=C2\SC(=S)N([C@@H](Cc3c[nH]c4ccccc34)C(=O)O)C2=O)cc1` (stereo in doubt; 24) [listing 1 of 2 here], the Activity result in data set [1] and in data set [4] was “Non-Toxic” throughout. Also, in data set [2], the IC50 worked out at 14.7 µM. Besides, the MIC in data set [3] came out at 2.08 µM (≈ 0.939 µg/mL).
For the compound `CCCCC(C(=O)O)N1C(=O)/C(=C/c2ccc(N(C)C)c3ccccc23)SC1=S` (racemic), the inhibition entry in data set [5] was “Active”. Moreover, the IC50 in data set [2] turned out to be 24.4 µM. The MIC in data set [3] (setting [8]) came to 2.33 µM (≈ 0.999 µg/mL).
With `CCCc1ccc(/C=C2\SC(=S)N([C@H](Cc3c[nH]c4ccccc34)C(=O)O)C2=O)cc1`, the Activity entry in data set [1] and in data set [4] was “Non-Toxic” each time. Moreover, in data set [6], the outcome was Active. Besides, in data set [5], the inhibition result is “Active”. In data set [2], the IC50 turned out to be 13 µM. The minimum inhibitory concentration (MIC) in data set [3] (setting [8]) was 55.5 µM (≈ 25 µg/mL).
Turning to `O=C(O)[C@@H](Cc1c[nH]c2ccccc12)N1C(=O)/C(=C/c2ccc(N(CCCl)CCCl)cc2)SC1=S`, the Activity entry in data set [1] and in data set [4] was “Non-Toxic” throughout. In addition, the result in data set [6] was Active. The inhibition result in data set [5] was “Active”. Further, in data set [2], the IC50 is 15.2 µM. For the same compound, the MIC in data set [3] (setting [8]) was 18.3 µM (≈ 10 µg/mL).
Regarding `CN(C)c1ccc(/C=C2\SC(=S)N([C@@H](Cc3c[nH]c4ccccc34)C(=O)O)C2=O)cc1` (stereo in doubt; 12) [listing 1 of 2 here], the 50% inhibitory concentration (IC50) in data set [2] came out at 28.6 µM. In data set [3], this compound showed a minimum inhibitory concentration (MIC) of 22.17 µM (≈ 10 µg/mL).
As to `CN(C)c1ccc(/C=C2\SC(=S)N([C@@H](Cc3c[nH]c4ccccc34)C(=O)O)C2=O)cc1` (stereo in doubt; 24) [listing 2 of 2 here], the outcome in data set [6] was Active. The inhibition result in data set [5] was “Active”.
In the case of `CN(C)c1ccc(/C=C2\SC(=S)N([C@@H](Cc3c[nH]c4ccccc34)C(=O)O)C2=O)c2ccccc12`, the Activity result in data set [1] and in data set [4] was “Non-Toxic” throughout. Besides, the outcome in data set [6] was Active. Moreover, the inhibition entry in data set [5] was “Active”. The IC50 in data set [2] worked out at 19.1 µM. In addition, the minimal inhibitory concentration (MIC) in data set [3] (setting [8]) amounted to 1.99 µM (≈ 0.998 µg/mL).
In the case of `Oc1cc(Cl)ccc1Oc1ccc(Cl)cc1Cl` [TRICLOSAN], the IC50 in data set [2] amounted to 6.1 µM. Also, the MIC in data set [3] (setting [8]) stood at 8.63 µM (≈ 2.5 µg/mL).
On to `Cc1ccc(/C=C2\SC(=S)N([C@H](Cc3c[nH]c4ccccc34)C(=O)O)C2=O)c2ccccc12`, for which the Activity entry in data set [1] and in data set [4] was “Non-Toxic” throughout. Besides, the outcome in data set [6] was Active. For the same compound, in data set [5], the inhibition result was “Active”. The IC50 in data set [2] came out at 11 µM. Besides, the MIC in data set [3] (setting [8]) is 2.11 µM (≈ 0.997 µg/mL); in data set [7], 5.2 µM (≈ 2.46 µg/mL).
Turning to `CCCc1ccc(/C=C2\SC(=S)N([C@@H](Cc3c[nH]c4ccccc34)C(=O)O)C2=O)cc1`, the Activity entry in data set [1] and in data set [4] was “Non-Toxic” in each case. The result in data set [6] was Active. In addition, in data set [5], the inhibition result is “Active”. In data set [2], the IC50 came to 13 µM. The MIC in data set [3] (setting [8]) stood at 22.2 µM (≈ 10 µg/mL).
As for `CN(C)c1ccc(/C=C2\SC(=S)N([C@@H](Cc3c[nH]c4ccccc34)C(=O)O)C2=O)cc1` (stereo in doubt; 12) [listing 2 of 2 here], in data set [5], the inhibition entry was “Active”.
For the compound `NCC[C@H](O)C(=O)N[C@@H]1C[C@H](N)[C@@H](O[C@H]2O[C@H](CN)[C@@H](O)[C@H](O)[C@H]2O)[C@H](O)[C@H]1O[C@H]1O[C@H](CO)[C@@H](O)[C@H](N)[C@H]1O` [AMIKACIN], in data set [3] (setting [8]), the MIC was 1.7 µM (≈ 0.996 µg/mL).
On to `O=C(O)[C@H](Cc1c[nH]c2ccccc12)N1C(=O)/C(=C/c2ccc(Cl)cc2)SC1=S`, for which the Activity entry in data set [1] and in data set [4] was “Non-Toxic” throughout. In addition, in data set [6], the outcome was Active. The inhibition result in data set [5] is “Active”. In addition, the half-maximal inhibitory concentration (IC50) in data set [2] was found to be 19.7 µM. Besides, the minimum inhibitory concentration (MIC) in data set [3] (setting [8]) was 21.1 µM (≈ 9.32 µg/mL).
Consider `O=C(O)[C@H](Cc1c[nH]c2ccccc12)N1C(=O)/C(=C/c2ccc(N(CCCl)CCCl)cc2)SC1=S`, for which the Activity result in data set [1] and in data set [4] was “Non-Toxic” in each case. Besides, in data set [6], the result was Active. In addition, in data set [5], the inhibition entry was “Active”. Moreover, in data set [2], the IC50 worked out at 12.2 µM. Also, in data set [3] (setting [8]), the MIC was determined as 1.82 µM (≈ 0.998 µg/mL).
`O=C(O)[C@H](Cc1c[nH]c2ccccc12)N1C(=O)/C(=C/c2ccc(Cl)cc2Cl)SC1=S`: the Activity entry in data set [1] and in data set [4] was “Non-Toxic” in each case. The outcome in data set [6] was Active. In data set [5], the inhibition entry was “Active”. Besides, in data set [2], the IC50 came out at 9.5 µM. In addition, the MIC in data set [3] (setting [8]) was 21 µM (≈ 10 µg/mL).
As for `CCN(CC)c1ccc(/C=C2\SC(=S)N([C@@H](CC(C)C)C(=O)O)C2=O)cc1`, the Activity entry in data set [1] and in data set [4] was “Non-Toxic” each time. Besides, the outcome in data set [6] was Active. Moreover, the inhibition entry in data set [5] is “Active”. Further, the IC50 in data set [2] was 22.4 µM. For the same compound, the MIC in data set [3] (setting [8]) amounted to 2.46 µM (≈ 1 µg/mL).
Turning to `CC(C)CC(N1C(=O)/C(=C/c2ccc(N(C)C)c3ccccc23)SC1=S)P(=O)(O)O` (configuration not stated), the Activity result in data set [1] and in data set [4] was “Non-Toxic” throughout. In addition, the outcome in data set [6] was Active. Besides, in data set [5], the inhibition entry was “Active”. In data set [2], the IC50 turned out to be 19.1 µM. Also, the MIC in data set [3] (setting [8]) worked out at 21.6 µM (≈ 10 µg/mL).
Turning to `Cc1ccc(/C=C2\SC(=S)N([C@@H](Cc3c[nH]c4ccccc34)C(=O)O)C2=O)c2ccccc12`, the Activity result in data set [1] and in data set [4] was “Non-Toxic” each time. Further, the result in data set [6] was Active. Besides, the inhibition entry in data set [5] was “Active”. For the same compound, the IC50 in data set [2] turned out to be 8.7 µM. In addition, the MIC in data set [3] (setting [8]) turned out to be 0.21 µM (≈ 0.0992 µg/mL); in data set [7], 2.6 µM (≈ 1.23 µg/mL).
On to `O=C(O)[C@H](Cc1c[nH]c2ccccc12)N1C(=O)/C(=C/c2c3ccccc3c(Cl)c3ccccc23)SC1=S`, for which the Activity result in data set [1] and in data set [4] was “Non-Toxic” in each case. Also, the result in data set [6] was Active. For the same compound, the inhibition entry in data set [5] is “Active”. Further, the IC50 in data set [2] is 2.9 µM. For the same compound, the MIC in data set [3] (setting [8]) was determined as 184 µM (≈ 100 µg/mL); in data set [7] it was 0.57 µM (≈ 0.31 µg/mL).
Take `CC(C)C[C@H](C(=O)O)N1C(=O)/C(=C/c2ccc(N(C)C)c3ccccc23)SC1=S`: the inhibition entry in data set [5] is “Active”.
Take `CC(C)C[C@@H](C(=O)O)N1C(=O)/C(=C/c2ccc(N(C)C)c3ccccc23)SC1=S`: the inhibition entry in data set [5] is “Active”.
